Experimental findings from PubChem BioAssay AID2607 (Broad Institute, 2010) are described below.

This experiment relates to DRD fibroblasts (non-viral oncogenic) viability, Alamar Blue fluorescence, 48 h. The experiment is described as follows: killing of non-viral oncogenic fibroblasts – cell-based, fluorescence, Alamar Blue, powder samples, dose response (AID 2607). Summed up:
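Test system: DRD fibroblast cells. Buffer or medium: DMEM and M199 growth medium with fetal bovine serum. Doses: 2-fold series, 0.01–5.33 µg/mL final. Schedule: 48 h compound exposure, 37 °C, then ~16 h alamar blue. Signal: Alamar blue fluorescence, ex 544/em 590 nm.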
A general note: Resazurin is reduced to fluorescent resorufin, in cell work by metabolically active cells.

One may read the EC50 as the concentration that produces a half-maximal response.

For `CCCCCCCN(C(=O)CCl)c1cccc(C)c1`, the EC50 is 0.171 µM.
As to `COc1ccc(N(C(=O)CCl)C(C(=O)NCCc2ccccc2)c2cccs2)cc1` (centres undefined), the EC50 is 0.214 µM.
As for `Nc1nc(CCl)nc(Nc2ccc3ccccc3c2)n1`, the EC50 is 0.082 µM.
Consider `O=C(CCl)N=c1sccn1Cc1ccccc1Cl`, for which the EC50 is 0.183 µM.
The figure for `COc1ccc(C(C(=O)NC2CCCCC2)N(C(=O)CCl)c2ccc(C)cc2)cc1` (centres undefined) is 0.143 µM; for `COc1ccc(C(C(=O)NC2CCCCC2)N(C(=O)CCl)c2cccc(Cl)c2)cc1` (centres undefined) it is 0.137 µM.
Regarding `Cc1ccc(N(C(=O)CCl)C(C(=O)NC2CCCCC2)c2cccnc2)cc1C` (centres undefined), the EC50 was 0.147 µM.
With `COc1cccc(N(C(=O)CCl)C(C(=O)NCCc2ccccc2)c2cccs2)c1` (centres undefined), the EC50 was 0.145 µM.
To `COc1ccc(N(C(=O)CCl)C(C(=O)NCCc2ccccc2)c2cccs2)cc1Cl` (centres undefined) belongs 0.034 µM.
Consider `COC(=O)[C@@H]1Cc2c([nH]c3ccccc23)C(C)(C)N1C(=O)CCl`, for which the EC50 is 0.467 µM.
For the molecule `CCOc1ccc(Nc2nc(N)nc(CCl)n2)cc1`, the EC50 is 0.183 µM.
Take `COc1ccc(CN(CCC(c2ccccc2)c2ccc(OC(C)C)cc2)C(=O)CCl)cc1OC` (centres undefined): the half-maximal effective concentration (EC50) was 0.622 µM.
As for `Cc1ccc(C2CC(c3cccs3)=NN2C(=O)CCl)cc1` (centres undefined), the EC50 was 1.21 µM.
As to `C=CCOc1ccccc1CN(C(=O)CCl)c1ccc2c(c1)OCO2`, the EC50 is 1.14 µM.
